Data as given in ChEMBL document CHEMBL1649525, “Population pharmacokinetic analysis of colistin methanesulfonate and colistin after intravenous administration in critically ill patients with infections caused by gram-negative bacteria” (Antimicrob Agents Chemother, 2009).

Assays:
Pseudomonas aeruginosa [1] = assay: Antimicrobial activity against Pseudomonas aeruginosa by CLSI method; format: functional
[2] = (§1) Half life in peripheral compartment of patient with gram-negative bacterial infection at […], iv; format: ADME, organism-based; design: route intravenous; conditions: human, in vivo
Outline: (§2)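 Critically ill ICU patients (n=18) received CMS 3 MU (240 mg) in 100 ml saline as a 15-min IV infusion every 8 h, reduced to 160 mg q8h if creatinine clearance was <50 ml/min. Venous plasma was taken predose and 15–465 min after the first and fourth infusions, then chilled and stored at −70°C. Colistin was measured by LC-MS/MS, and CMS after acid hydrolysis. Parameters came from NONMEM population modelling.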

Acinetobacter baumannii [3] = assay: Antimicrobial activity against Acinetobacter baumannii by CLSI method; format: functional
Pseudomonas aeruginosa [4] = assay: Antimicrobial activity against Pseudomonas aeruginosa by EUCAST method; format: functional
Acinetobacter baumannii [5] = assay: Antimicrobial activity against Acinetobacter baumannii by EUCAST method; format: functional
[6] = (§3) Half life in central compartment of patient with gram-negative bacterial infection at […], iv; format: ADME, organism-based; design: route intravenous; conditions: human, in vivo; outline: as §2
[7] = Drug concentration at steady state in patient with gram-negative bacterial infection at […], iv after 7 hrs; format: ADME, organism-based; design: route intravenous; conditions: human, in vivo, read-out: Css; outline: as §2
[8] = Volume of distribution of central compartment in patient with gram-negative bacterial infection at […], iv; format: ADME, organism-based; design: route intravenous; conditions: human, in vivo; outline: as §2
[9] = Clearance in patient with gram-negative bacterial infection at […], iv; format: ADME, organism-based; design: route intravenous; conditions: human, in vivo; outline: as §2
Homo sapiens [10] = assay: Intercompartmental clearance in patient with gram-negative bacterial infection at […], iv; format: ADME, organism-based; design: route intravenous; conditions: in vivo; outline: as §2
[11] = Cmax in patient with gram-negative bacterial infection at […], iv after 15 mins; format: ADME, organism-based; design: route intravenous; conditions: human, in vivo; outline: as §2
Homo sapiens [12] = assay: as §1; format: ADME, organism-based; design: route intravenous; conditions: in vivo; outline: as §2
Homo sapiens [13] = assay: Clearance of formed compound in patient with gram-negative bacterial infection at […], iv; format: ADME, organism-based; design: route intravenous; conditions: in vivo; outline: as §2
Homo sapiens [14] = assay: as §3; format: ADME, organism-based; design: route intravenous; conditions: in vivo; outline: as §2
Homo sapiens [15] = assay: Half life in patient with gram-negative bacterial infection at […], iv; format: ADME, organism-based; design: route intravenous; conditions: in vivo; outline: as §2
Homo sapiens [16] = assay: Volume of distribution of formed compound in patient with gram-negative bacterial infection at […], iv; format: ADME, organism-based; design: route intravenous; conditions: in vivo; outline: as §2

MIC (Pseudomonas aeruginosa [1]) [µg/mL]	half-life [2] [h]	MIC (Acinetobacter baumannii [3]) [µg/mL]	MIC (Pseudomonas aeruginosa [4]) [µg/mL]	MIC (Acinetobacter baumannii [5]) [µg/mL]	half-life [6] [min]	concentration at 7 h [7] [ng/mL]	Vd [8] [L]	clearance [9] [mL/min]	CL (Homo sapiens [10]) [L/h]	Cmax [11] [ng/mL]	t1/2 (Homo sapiens [12]) [h]	CL (Homo sapiens [13]) [L/h]	t1/2 (Homo sapiens [14]) [h]	t1/2 (Homo sapiens [15]) [h]	Vd (Homo sapiens [16]) [L]	Molecule
≤ 2	2.3	≤ 2	≤ 2	≤ 2	2.76	2300	13.5	228	133	2930	–	–	–	–	–	CCC(C)CCCCC(=O)N[C@@H](CCNCS(=O)(=O)O)C(=O)N[C@H](C(=O)N[C@@H](CCNCS(=O)(=O)O)C(=O)N[C@H]1CCNC(=O)[C@H]([C@@H](C)O)NC(=O)[C@H](CCNCS(=O)(=O)O)NC(=O)[C@H](CCNCS(=O)(=O)O)NC(=O)[C@H](CC(C)C)NC(=O)[C@@H](CC(C)C)NC(=O)[C@H](CCNCS(=O)(=O)O)NC1=O)[C@@H](C)O.CS(=O)(=O)O (stereo partly specified) [COLISTIN METHYLSULPHATE]
–	–	–	–	–	–	–	–	–	–	–	14.4	9.09	14.4	7.1	189	COLISTIN
